Where “and” joins values, the source holds several entries; their conditions need not be identical. Equal values may be shown once.
Test system: U2OS
Assay: Multiplex assay against U2OS
Format: toxicity, cell-based
Conditions: human
Procedure, shortened: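 Values for tubulin, mitochondrial-mass and membrane-permeability phenotypes are per cents of cells with healthy nuclei. These cells were identified by CellPathfinder machine-learning gating of live cells that had been stained at seeding with Hoechst33342, BioTracker Green Microtubule Cytoskeleton Dye, MitoTracker Red and Annexin V Alexa Fluor 680 and imaged on a CQ1 microscope at 37°C and 5% CO2 after compound addition. The gating first set Hoechst high-intensity objects apart from normal cells, then split normal cells into healthy, pyknosed or fragmented nuclei, and pyknosed cells into mitotic or apoptotic.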

[1] = 12 h, 1 µM, compound concentration 1 uM
[2] = 12 h, 10 µM, compound concentration 10 uM
[3] = 24 h, 1 µM, compound concentration 1 uM
[4] = 24 h, 10 µM, compound concentration 10 uM
[5] = 48 h, 1 µM, compound concentration 1 uM
[6] = 48 h, 10 µM, compound concentration 10 uM

## CC(C)Oc1ccc(F)c(-c2cnc(N)c(C(=O)Nc3cnccc3N3CCC[C@@H](C(=O)O)C3)n2)c1
[1]
  Population Apoptotic (%): 45.71% and 37.5%
  Population Fragmented Nuclei (%): 1.25% and 5.73%
  Population Healthy Nuclei (%): 90.02% and 84.08%
  Population Hoechst High Intensity Objects (%): 0%
  Population Membrane Permeable-Phenotype (%): 0.28% and 7.58%
  Population Mitochondria Different-Phenotype (%): 0% and 6.82%
  Population Mitotic Cells (%): 54.29% and 62.5%
  Population Normal (%): 100%
  Population Pyknosed Nuclei (%): 8.73% and 10.19%
  Population Tubulin-Different-Phenotype (%): 0.28% and 0%
  Total Cell Count: 401 and 157
[2]
  Population Apoptotic (%): 73.33% and 43.75%
  Population Fragmented Nuclei (%): 9.57% and 11.05%
  Population Healthy Nuclei (%): 83.25% and 79.65%
  Population Hoechst High Intensity Objects (%): 0%
  Population Membrane Permeable-Phenotype (%): 8.33% and 15.33%
  Population Mitotic Cells (%): 26.67% and 56.25%
  Population Normal (%): 100%
  Population Pyknosed Nuclei (%): 7.18% and 9.3%
  Population Tubulin-Different-Phenotype (%): 4.02% and 3.65%
  Total Cell Count: 418 and 172
[3]
  Population Apoptotic (%): 38.6% and 34.38%
  Population Fragmented Nuclei (%): 1.54% and 3.88%
  Population Healthy Nuclei (%): 87.45% and 80.58%
  Population Hoechst High Intensity Objects (%): 0%
  Population Membrane Permeable-Phenotype (%): 0.66% and 4.22%
  Population Mitochondria Different-Phenotype (%): 0% and 3.61%
  Population Mitotic Cells (%): 61.4% and 65.62%
  Population Normal (%): 100%
  Population Pyknosed Nuclei (%): 11% and 15.53%
  Population Tubulin-Different-Phenotype (%): 1.1% and 0%
  Total Cell Count: 518 and 206
[4]
  Population Apoptotic (%): 49.3% and 65.52%
  Population Fragmented Nuclei (%): 11.73% and 11.05%
  Population Healthy Nuclei (%): 74.16% and 73.68%
  Population Hoechst High Intensity Objects (%): 0%
  Population Mitotic Cells (%): 50.7% and 34.48%
  Population Normal (%): 100%
  Population Pyknosed Nuclei (%): 14.12% and 15.26%
  Population Tubulin-Different-Phenotype (%): 6.97% and 2.14%
  Total Cell Count: 503 and 190
[5]
  Population Apoptotic (%): 39.13% and 30.56%
  Population Fragmented Nuclei (%): 2.98% and 4.32%
  Population Healthy Nuclei (%): 86.85% and 84.57%
  Population Hoechst High Intensity Objects (%): 0% and 0.31%
  Population Membrane Permeable-Phenotype (%): 2.04% and 2.92%
  Population Mitochondria Different-Phenotype (%): 0% and 2.55%
  Population Mitotic Cells (%): 60.87% and 69.44%
  Population Normal (%): 100% and 99.69%
  Population Pyknosed Nuclei (%): 10.17% and 11.11%
  Population Tubulin-Different-Phenotype (%): 1.65% and 1.82%
  Total Cell Count: 905 and 325
[6]
  Population Apoptotic (%): 62.73% and 80.56%
  Population Fragmented Nuclei (%): 8.71% and 11.34%
  Population Healthy Nuclei (%): 63.24% and 58.4%
  Population Hoechst High Intensity Objects (%): 0%
  Population Membrane Permeable-Phenotype (%): 2.48% and 6.47%
  Population Mitotic Cells (%): 37.27% and 19.44%
  Population Normal (%): 100%
  Population Pyknosed Nuclei (%): 28.05% and 30.25%
  Population Tubulin-Different-Phenotype (%): 16.25% and 8.63%
  Total Cell Count: 574 and 238
